Compound activity deposited in PubChem by The Scripps Research Institute Molecular Screening Center.
PLCg1 inh: blocks human PLC-gamma1 enzyme activity. hit rate 0.84% among 370,000. AID 720700. purified PLC-gamma1, fluorogenic substrate, fluorescence. inhibition, % at 12.2 µM. P19174; in the data active means inhibition above about 9.5%
PLC-beta3 inh: blocks human PLC-beta3 enzyme activity. Q01970. Purified PLC-beta3, fluorogenic substrate, fluorescence. inhibition, % at 12.2 µM. hit rate 0.18% among 370,000. AID 720704;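 further: 0% = median of compound wells on plate and 100% = full blocker control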
HGIII-sPLA2 inh: Inhibits HGIII-sPLA2 liposome hydrolysis, primary screen; Q9NZ20; QFRET BODIPY PC-A2 liposome hydrolysis, fluorescence; inhibition, % at 12.2 µM; hit rate 0.56% among 370,000;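 active means inhibition above mean plus 3 SD of compounds lying within the high and low control bounds, cut at about 19% in these data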;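 further: 0% = median of test compound wells and 100% = no enzyme DMSO wells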
Tb MetRS inh: blocks T. brucei methionyl-tRNA synthetase activity; AID 624268; purified T. brucei MetRS, ATP depletion, Kinase-Glo luminescence; inhibition, % at 11.9 µM; hit rate 0.4% among 360,000;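 active means inhibition above a per-plate cutoff of the control wells' mean inhibition plus 3 SD, cut at about 5.5% in these data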;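 further: 0% = DMSO wells median and 100% = median of wells with control inhibitor compound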
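Test system: purified T. brucei MetRS enzyme. Also added: ATP, methionine and E. coli bulk tRNA substrates. Compound: 11.9 µM single point. Schedule: 15 min enzyme-compound preincubation, 2 h reaction, 10 min detection, 25 °C. Signal: luciferase luminescence of residual ATP, Kinase-Glo. Evaluation: percent inhibition versus plate control medians. Controls: DMSO wells, low control.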
PLCgamma1 ctr: counter-screen for PLC-beta3 inhibitors: inhibitors of human PLC-gamma1 | inhibition, % at 12.3 µM | hit rate 3.1% among 3,300 | shares compounds with PLCg1 inh | purified PLC-gamma1, fluorogenic substrate, fluorescence; in the data active means inhibition above about 9.5%
PLCb3 confirm: human PLC-beta3 inhibition, confirmation. shares compounds with PLCg1 inh. purified PLC-beta3, fluorogenic substrate fluorescence. inhibition, % at 12.3 µM. hit rate 1% among 3,300. AID 743261
* hit, by the source's call; nt = no result given. In the library only some 1.9% were active in any assay of this set; here they are far more common. Unless noted, no stated cut-off is given here; in the data, active means inhibition above about 11%; inactive means the rest.

SMILES	PLCg1 inh	PLC-beta3 inh	HGIII-sPLA2 inh	Tb MetRS inh	PLCgamma1 ctr	PLCb3 confirm
Cc1ccc(CCNC(=O)CS(=O)Cc2nc(-c3ccccc3Cl)oc2C)cc1 (stereo not given)	9.7*	-3	-10	-1	-6	-4
O=C(NC(=S)Nc1c(F)cc(F)cc1Br)c1ccc2c(c1)OCCO2	13*	9	10	0	-5	-2
C=CCn1c(SCC(=O)c2[nH]c(C)c(C(=O)OCC)c2C)nc2scc(-c3ccc(OC)c(OC)c3)c2c1=O	6	11*	-17	0	-9	-2
C=CCN(CC#CC1=CCCCC1)CC1CC1	-1	1	3	nt	nt	nt
COc1ccc(C)cc1S(=O)(=O)N(CC(=O)N1CCOCC1)c1cc(C)cc(C)c1	10*	-2	7	0	0	2
CSCCCNc1nc(C)nc2c1nnn2Cc1ccccc1	5	4	5	nt	nt	nt
COc1cccc(C(=O)N(CCN2CCOCC2)Cc2ccc(OC)c(OC)c2)c1	1	-2	1	nt	nt	nt
CN(C)C(CNC(=O)c1ccccc1C(F)(F)F)c1ccco1 (stereo not given)	-5	-9	6	-2	nt	nt
COc1cccc(N2CCN(CC(=O)NCc3ccccc3C)CC2)c1	-1	-2	9	nt	nt	nt
O=C1CCC[C@H]2C[C@H](NCc3ccc(Cl)c(Cl)c3)CC[C@]23CCCN13	0	0	-1	nt	nt	nt
Cc1ccccc1C(=O)NCCCc1ccccc1	11*	3	5	-1	0	-2
CCOc1ccc(C(=O)c2cc([N+](=O)[O-])ccc2Cl)cc1	13*	15*	4	-1	-6	-3
CN(Cc1ccccc1)S(=O)(=O)c1ccc2c(c1)OCCO2	0	1	7	0	nt	nt
COCCCNC(=O)C[C@H]1C[C@@]2(C(=O)OC)C(=C[C@H](C3CCCC3)O[C@@H]2C)N(CCC2=CCCCC2)C1=O	-3	-2	0	nt	nt	nt
CCOC(=O)[C@]12CCCC=C1N(CCCOC)C(=O)[C@@H]2CC(=O)N1CCCC1	0	2	6	nt	nt	nt
COC(=O)c1sc(N)c(C(=O)OC)c1CSc1nnc(-c2ccccc2Cl)n1C	1	-1	-1	-1	nt	nt
CN(Cc1ccccc1F)C(=O)CCCNC(=O)c1ccc(Cl)cc1	11*	-4	-4	0	-9	-5
COc1ccc(-c2ccc(NS(=O)(=O)c3cccc([N+](=O)[O-])c3)cc2)nn1	13*	-2	-8	1	-3	-1
O=C(/C=C/c1cccc([N+](=O)[O-])c1)Nn1c(-c2ccccc2F)nc2ccccc2c1=O	12*	10	-9	0	-2	0
O=[N+]([O-])c1cccc2[nH]c(CNc3nc(N4CCOCC4)nc4c3ncn4-c3ccsc3)nc12	-1	0	-9	nt	nt	nt
CCCCNC(=O)CSc1nc2ccccc2c(=O)n1CC1COc2ccccc2O1 (stereo not given)	13*	7	-3	-1	3	2
Cc1ccc(Nc2nc(Oc3ccc(=O)[nH]n3)nc(N(C)C)n2)cc1	10.0*	3	4	1	-8	-1
COC(=O)[C@]12C[C@H](CC(=O)N3CCSCC3)C(=O)N(Cc3ccco3)C1=C[C@H](C(C)(C)C)O[C@@H]2C	-1	0	-3	nt	nt	nt
Cc1cc(C(=O)NC(=S)Nc2cccc(C(=O)O)c2C)ccc1[N+](=O)[O-]	9.8*	5	4	0	4	1
COc1ccc(NC(=O)C2CC(=O)OC2c2ccccc2)cc1 (stereo not given)	10*	6	-4	0	-5	-1
Cc1cc(C)nc(Nc2nc(C(N)CCc3ccccc3)cs2)n1 (stereo not given)	14*	11*	7	0	-6	-14
O=c1cc2oc3cc(O)c(O)cc3c(-c3ccccc3[N+](=O)[O-])c-2cc1O	13*	9	18	-2	17*	9
CN(C)C(CNC(=O)c1c(F)cccc1Cl)c1ccco1 (stereo not given)	11*	-5	15	0	-6	-2
CCCC(=O)Nc1ccc(N2CCN(C(=O)c3cc4ccccc4o3)CC2)cc1	11*	2	9	0	-6	-1
